Measured values: ChEMBL document CHEMBL1157098, “AMP-activated protein kinase (AMPK) activation by benzofurans and coumestans isolated from Erythrina abyssinica” (J Nat Prod, 2010)
The source made the active and inactive calls. No cut-off for these calls is given here.

Experiments:
Assay type in all cases: cell-based
[1] = molecular target: 5'-AMP-activated protein kinase catalytic subunit alpha-1 (Mus musculus) (UniProt Q5EG47); test: Activation of AMPKalpha in differentiated mouse C2C12 cells assessed as phosphorylated-AMPK level at 10 uM after 30 mins by Western blot analysis relative to control
Sequence of 5'-AMP-activated protein kinase catalytic subunit alpha-1 (Mus musculus) (Q5EG47 whole entry): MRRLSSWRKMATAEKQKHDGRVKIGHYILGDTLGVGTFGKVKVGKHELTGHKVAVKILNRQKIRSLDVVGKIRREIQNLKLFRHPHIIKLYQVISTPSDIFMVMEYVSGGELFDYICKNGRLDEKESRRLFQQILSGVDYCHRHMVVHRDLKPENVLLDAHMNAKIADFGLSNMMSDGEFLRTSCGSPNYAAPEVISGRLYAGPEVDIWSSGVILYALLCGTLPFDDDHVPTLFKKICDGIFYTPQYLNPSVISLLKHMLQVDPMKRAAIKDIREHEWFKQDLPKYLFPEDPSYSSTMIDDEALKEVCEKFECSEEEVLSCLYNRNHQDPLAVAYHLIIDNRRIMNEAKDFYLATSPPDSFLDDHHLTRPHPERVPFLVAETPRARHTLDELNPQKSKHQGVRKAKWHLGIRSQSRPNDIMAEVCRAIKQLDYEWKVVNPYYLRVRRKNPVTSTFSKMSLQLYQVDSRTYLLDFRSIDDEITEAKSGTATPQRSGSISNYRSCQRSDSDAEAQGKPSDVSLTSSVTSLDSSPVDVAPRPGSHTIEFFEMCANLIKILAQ
Procedure, shortened: (§1)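 C2C12 myoblasts seeded at 10^5 cells/well and differentiated at confluence in DMEM with 5% horse serum, medium changed every 48 h until myotubes formed. Myotubes exposed to compounds for 30 min, lysed in EBC buffer (50 mM Tris-HCl pH 7.6, 120 mM NaCl, 1 mM EDTA, 0.5% NP-40, 50 mM NaF). About 30 µg protein immunoblotted for phospho-AMPKα Thr172, phospho-ACC Ser79, total AMPK, β-actin.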

[2] = molecular target: 5'-AMP-activated protein kinase catalytic subunit alpha-1 (Mus musculus) (UniProt Q5EG47); test: Activation of AMPKalpha in differentiated mouse C2C12 cells assessed as phosphorylated-ACC level at 10 uM after 30 mins by Western blot analysis relative to control; procedure, shortened: as §1
[3] = molecular target: 5'-AMP-activated protein kinase catalytic subunit alpha-1 (Mus musculus) (UniProt Q5EG47); test: Activation of AMPKalpha in differentiated mouse C2C12 cells assessed as change in AMPK level at 10 uM after 30 mins by Western blot analysis relative to control; procedure, shortened: as §1

Activity [1] | Activity [2] | Activity [3] | Structure (SMILES)
Active | Active | inactive | CC(C)=CCc1c(O)ccc2c1oc1c3ccc(O)cc3oc(=O)c21
– | Active | inactive | CC(C)=CCc1cc(-c2oc3c(CC=C(C)C)c(O)ccc3c2C(=O)O)c(O)cc1O
Active | Active | inactive | COc1ccc2c(oc3c4ccc(O)cc4oc(=O)c23)c1CC=C(C)C
inactive | inactive | inactive | COc1cc(C2(C=O)COc3cc(O)ccc32)c(OC)cc1O (stereo not drawn)
inactive | inactive | inactive | COc1cc([C@@H]2COc3cc(O)ccc32)c(OC)cc1O
inactive | inactive | inactive | CC(C)=CCc1cc(-c2oc3c(CC=C(C)C)c(O)ccc3c2C=O)c(O)cc1O
Active | Active | inactive | CC(C)=CCc1cc2c(cc1O)oc(=O)c1c3ccc(O)c(CC=C(C)C)c3oc21
Active | Active | inactive | COc1ccc2c(C=O)c(-c3ccc(O)cc3O)oc2c1CC=C(C)C
